Reference: ChEMBL document CHEMBL3046415, “Improved microwave-mediated synthesis of 3-(3-aryl-1,2,4-oxadiazol-5-yl)propionic acids and their larvicidal and fungal growth inhibitory properties” (2009)
Calls of active or inactive are those of the source. No cut-off for these calls is given here.

Key:
Type in all cases: functional
Fusarium solani = assay: Antifungal activity against Fusarium solani assessed as growth inhibition at 2 ug/ml after 72 hr by disk diffusion test; conditions: read-out: GI
Summary of the method: (§1)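 Strains from a university mycology culture collection, grown on PDA at 28 °C for 8–15 d until plates were covered. Mycelial disks ([…]) were cut from colony edges and placed on test plates. Ethylene glycol served as negative control. Plates were incubated at 28 °C for up to 72 h in triplicate. Percent inhibition was calculated from reduction in growth diameter.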

Fusarium verticillioides [1] = assay: Antifungal activity against Fusarium verticillioides assessed as growth inhibition at 2 ug/ml after 48 hr by disk diffusion test; summary of the method: as §1
Fusarium decemcellulare = assay: Antifungal activity against Fusarium decemcellulare assessed as growth inhibition at 2 ug/ml after 72 hr by disk diffusion test; conditions: read-out: GI; summary of the method: as §1
Fusarium verticillioides [2] = assay: Antifungal activity against Fusarium verticillioides assessed as growth inhibition at 2 ug/ml after 72 hr by disk diffusion test; summary of the method: as §1
Fusarium lateritium = assay: Antifungal activity against Fusarium lateritium assessed as growth inhibition at 2 ug/ml after 72 hr by disk diffusion test; conditions: read-out: GI; summary of the method: as §1

Row | Structure (SMILES) | inhibition of growth at 2 µg/mL (Fusarium solani) | growth inhibition (GI) (Fusarium verticillioides [1]) | inhibition of growth at 2 µg/mL (Fusarium decemcellulare) | growth inhibition (GI) (Fusarium verticillioides [2]) | inhibition of growth at 2 µg/mL (Fusarium verticillioides [1]; read-out: GI) | inhibition of growth at 2 µg/mL (Fusarium verticillioides [2]; read-out: GI) | inhibition of growth at 2 µg/mL (Fusarium lateritium)
1 | O=C(O)CCc1nc(-c2ccc(Cl)cc2)no1 | 59.7% | Active | 66% | inactive | – | – | –
2 | O=C(O)CCc1nc(-c2ccc(Br)cc2)no1 | – | Active | – | inactive | – | – | –
3 | Cc1ccccc1-c1noc(CCC(=O)O)n1 | – | Active | – | inactive | – | – | –
4 | O=C(O)CCc1nc(-c2ccccc2)no1 | – | – | – | – | 52.8% | 52.8% | –
5 | Cc1cccc(-c2noc(CCC(=O)O)n2)c1 | – | Active | – | inactive | – | – | –
6 | COc1ccc(-c2noc(CCC(=O)O)n2)cc1 | – | Active | 52.8% | inactive | – | – | 45.8%
7 | Cc1ccc(-c2noc(CCC(=O)O)n2)cc1 | – | Active | – | inactive | – | – | –
8 | O=C(O)CCc1nc(-c2ccc([N+](=O)[O-])cc2)no1 | – | Active | – | inactive | – | – | –
9 | O=C(O)CCc1nc(-c2ccc(F)cc2)no1 | – | Active | – | inactive | – | – | 43%
